Screening data as filed in PubChem BioAssay.
Lmaj promast: inhibitors of Leishmania major promastigote growth | Leishmania major promastigotes, resazurin fluorescence viability | inhibition, % at 10 µM | 200,000 compounds, 9% hits | AID 1063;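 note: promastigotes grown with compound for 44 hours at 28 °C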
PfGluPho inh: PfG6PD (Plasmodium falciparum) enzyme inhibition; PfGluPho enzyme, NADPH resazurin-diaphorase fluorescence; inhibition, % at 20 µM; 350,000 compounds, 0.78% hits;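 active = inhibition reaching at least a set limit at 20 µM in the primary screen, cut at about 59% in these data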
G6PDH counter: counter-screen for G6PDH assay hits: L. mesenteroides G6PDH inhibition. Purified L. mesenteroides G6PDH, diaphorase/resazurin coupled fluorescence, 45 min. inhibition, % at 5 µM. 200,000 compounds, 0.12% hits. AID 1020
Diaphorase inh: inhibits diaphorase or chemically oxidizes, flagging diaphorase assay artifacts | inhibition, % at 20 µM | diaphorase resazurin-to-resorufin fluorescence, NADH, 16 min; bacterial (C. kluyveri) enzyme, not human | 190,000 compounds, 0.69% hits;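 active = primary screen inhibition at 20 µM above a set limit, cut at about 50% in these data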
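Test system: Clostridium kluyveri diaphorase enzyme / Quantity: diaphorase at 0.14 U/mL in enzyme working solution / Incubation: 16-min room-temperature incubation before reading / Benchmarks: NADH-free wells as positive control, DMSO-only neutral wells / Signal: resorufin fluorescence 544/590 nm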
DTT redox prof: compounds producing H2O2 with reducing agent – biochemical, NIH compound library profiling, artefact control for MLSCN library redox annotation, primary screen | DTT-dependent redox cycling H2O2, phenol red/HRP absorbance; 100% = 100 µM peroxide control, 0% = buffer | activation, % at 10 µM | 200,000 compounds, 0.03% hits;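 active = activation of at least 50% relative to the plate's high and low controls in the primary single-dose screen; inactive = activation below 50%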;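 note: compound incubated with DTT at 0.8 mM final as the reducing agent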
Diaph act CS: diaphorase activation or chemical reduction counter-screen | Diaphorase/resazurin coupled assay, resorufin fluorescence, 16 min; hits give high values; 1 = vehicle wells, 0 = NADH-free wells | activation factor at 20 µM | 190,000 compounds, 0.005% hits;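 active = diaphorase activity raised at least twofold by the compound at 20 µM; inactive = activation factor below 2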
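Material: purified diaphorase enzyme from Clostridium kluyveri; Also added: 0.114 mM NADH and 0.1 mM resazurin, final amounts; Doses: single compound dose of 20 µM, 1% DMSO final; Times: 16 min enzyme reaction, ambient temperature; Detection: resorufin fluorescence, excitation 544 nm, emission 590 nm; Measure: increased resorufin signal from activators or reducing compounds.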
Large screens that a line does not name were inactive. This excerpt belongs to a sample that is enriched for hits. Cut-off read from the data, not from the text of the source, unless noted: active = inhibition above about 50%; inactive = the rest.

Cc1cccc(N(C(=O)Cn2nnc3ccccc32)C(C(=O)NCc2ccco2)c2ccncc2)c1 (stereo not given)	none
Cc1ccn2c(Nc3ccc4c(c3)OCO4)c(-c3ccccn3)nc2c1	Lmaj promast 100
Cc1cc(O)c(-c2cc(C(=O)NCc3ccc4c(c3)OCO4)[nH]n2)cc1C	none
Cc1ccc(S(=O)(=O)c2c(N)n(/N=C/c3ccco3)c3nc4ccccc4nc23)cc1C	Lmaj promast 78.7
O=C(/C=C/c1ccc(F)cc1)NNC(=O)CCN1CCN(Cc2ccccc2)CC1	Lmaj promast 54
CC12CC(NC(=O)N1c1ccc(C(=O)N3CCN(c4ccccn4)CC3)cc1)c1ccccc1O2 (stereo not given)	none (no result: PfGluPho inh)
COc1ccc(C)cc1N1CC(C(=O)Nc2cccc(C(=O)NC3CC3)c2)CC1=O (stereo not given)	none (no result: Lmaj promast, G6PDH counter, Diaphorase inh, DTT redox prof, Diaph act CS)
Cc1ccc2nc(-c3ccco3)c(Nc3ccccc3)n2c1	none
N#C/C(=C/c1ccc(N2CCCCC2)cc1)c1cccc(F)c1	Lmaj promast 99
O=C(O)CCCn1c(=S)[nH]c2c(sc3ccc([N+](=O)[O-])cc32)c1=O	Diaphorase inh 83.5
CC12CCC(C(=O)Nc3ccc(Br)cn3)(OC1=O)C2(C)C (stereo not given)	none (no result: Lmaj promast, G6PDH counter, Diaphorase inh, DTT redox prof, Diaph act CS)
Cn1c(=O)[nH]c(=O)c2c1nc(N1CCNCC1)n2Cc1cccc2ccccc12	Lmaj promast 82.7
Cc1ccccc1NS(=O)(=O)c1cc(C(=O)Nc2cccc([N+](=O)[O-])c2)ccc1C	Lmaj promast 72
CCOC(=O)Cn1c(=O)c2c(nc3n2CCCCN3c2ccc(C)cc2)n(C)c1=O	none
COc1cc(NC(=O)Cn2nc(C(F)(F)F)c(Br)c2C)cc([N+](=O)[O-])c1	Lmaj promast 98
COCCN1CC(O)=C(c2nc3ccccc3c(=O)[nH]2)C1=N	none
COc1ccccc1N1CCN(C(=O)c2ccc3[nH]c4c(c3c2)CC(C)CC4)CC1 (stereo not given)	Lmaj promast 99
O=c1c2sc3ccccc3c2[nH]c(=S)n1CCN1CCOCC1	Diaphorase inh 55.6
Cc1ccc(Cl)cc1Nc1nc(-c2sc(NC(=O)c3ccccc3)nc2C)cs1	Lmaj promast 50 (no result: PfGluPho inh)
CCCCC(=O)Nc1nc(C)c(-c2csc(Nc3cc(OC)ccc3OC)n2)s1	Lmaj promast 73
CCOC(=O)C(NC(=O)N(C)C)(Nc1sc(C)c(CC)c1C#N)C(F)(F)F (stereo not given)	none
COc1cccc(CNCC(O)(c2ccc(Cl)cc2)c2ccc(Cl)cc2)c1	Lmaj promast 65
Cc1nc(NC(=O)/C=C/c2ccc(C(C)(C)C)cc2)sc1C(=O)N(C)C	Lmaj promast 61
CCN(CCCc1ccccc1)CCCc1ccccc1	Lmaj promast 95
CC(C)CCNC(=O)CCc1nnc2n(CCCOC(C)C)c(=O)c3ccccc3n12	none (no result: Lmaj promast, G6PDH counter, Diaphorase inh, DTT redox prof, Diaph act CS)
COC(=O)C1=C(N)N(c2ccccc2F)C2=C(C(=O)CC(C)(C)C2)C1c1ccc(OC)c(OC)c1 (stereo not given)	none
CCc1cccc(CC)c1NC(=S)NCCc1c(C)[nH]c2ccc(C)cc12	Lmaj promast 53
CC(C)c1[nH]nc2c1C(C1C=CCCC1)C(C#N)=C(N)O2 (stereo not given)	none (no result: Lmaj promast, G6PDH counter, Diaphorase inh, DTT redox prof, Diaph act CS)
CC(C)CC(=O)NC(=S)Nc1ccc(S(=O)(=O)NC(C)(C)C)cc1	Lmaj promast 62
O=[N+]([O-])c1cc(S(=O)(=O)N2CCCCC2)ccc1NCCCN1CCOCC1	Lmaj promast 75
O=C(NCCOc1ccccc1F)c1ccccc1SCc1ccc(F)cc1	Lmaj promast 53.8
Cc1ccc(S(=O)(=O)N(C(=O)c2ccncc2)c2ccc(OC(=O)c3ccncc3)cc2)c(C)c1	Lmaj promast 76
O=[N+]([O-])c1cc2oc3c(c2c(C=NCc2ccncc2)c1O)CCCC3	Diaphorase inh 56
O=C(CCN1C(=O)c2ccccc2C1=O)Oc1ccc2ccccc2c1	none
CCN(CC)CCNc1cc(C)c(C#N)c2nc3ccccc3n12	none (no result: Lmaj promast, G6PDH counter, Diaphorase inh, DTT redox prof, Diaph act CS)
COc1cc(OC)c(C(=O)CCC(=O)O)cc1OC	Lmaj promast 71
COC(=O)CNC(c1ccccc1)c1cc(Br)ccc1NC(=O)CNC(=O)OCc1ccccc1 (stereo not given)	none
COc1ccc(-n2c(=S)[nH]c3cc(C(=O)Nc4cc(C(N)=O)ccc4OC)ccc3c2=O)c(OC)c1	none (no result: Lmaj promast, G6PDH counter, Diaphorase inh, DTT redox prof, Diaph act CS)
c1ccc(CCNc2ccnc3cc4ccccc4cc23)cc1	Lmaj promast 100
Cn1cnc([N+](=O)[O-])c1S(=O)(=O)Oc1cccc2ccccc12	none (no result: Lmaj promast, G6PDH counter, Diaphorase inh, DTT redox prof, Diaph act CS)
Cc1onc(-c2c(F)cccc2Cl)c1C(=O)N1CCc2ccccc21	none
COc1cc(/C=C(/C#N)C(=O)NCc2ccccc2)cc(OC)c1OC	none (no result: Lmaj promast, G6PDH counter, Diaphorase inh, DTT redox prof, Diaph act CS)
Cc1ccc(S(=O)(=O)c2c(N)n(CC3CCOC3)c3nc4ccccc4nc23)cc1 (stereo not given)	Lmaj promast 60.1
COc1ccc(C2=NN(c3ccccc3)C(c3ccc(OC)c(OC)c3)C2)cc1 (stereo not given)	none (no result: Lmaj promast, G6PDH counter, Diaphorase inh, DTT redox prof, Diaph act CS)
COc1ccccc1Nc1ncnc2ccc(C)cc12	Lmaj promast 71
COc1ccc(C2c3c(-c4ccccc4O)n[nH]c3C(=O)N2Cc2ccco2)cc1OC (stereo not given)	none (no result: Lmaj promast, G6PDH counter, Diaphorase inh, DTT redox prof, Diaph act CS)
Cc1cc(C(=O)COC(=O)/C=C/c2ccco2)c(C)n1C	none (no result: Lmaj promast, G6PDH counter, Diaphorase inh, DTT redox prof, Diaph act CS)
Nc1nc2c(s1)COc1ccccc1-2	none
COCCn1c(-c2ccc(Br)cc2)nc2oc3cc(OC)ccc3c(=O)c2c1=O	none (no result: Lmaj promast, G6PDH counter, Diaphorase inh, DTT redox prof, Diaph act CS)
COc1cc(/C=C(\C#N)C(=O)NC2CCCCC2C)ccc1OS(=O)(=O)c1ccc(C)cc1 (stereo not given)	Lmaj promast 100
COc1ccc(C(=O)C2CCCN(Cc3cccn3-c3ccccn3)C2)c(OC)c1 (stereo not given)	Lmaj promast 92.1
Cc1ccc(C(=O)N/N=C/c2ccc(-c3cccc(Cl)c3)o2)cn1	none (no result: Lmaj promast, G6PDH counter, Diaphorase inh, DTT redox prof, Diaph act CS)
CCc1ccc(-c2nc(CN3CCC(C(=O)N4CCN(c5ccccc5)CC4)CC3)c(C)o2)cc1	Lmaj promast 82
Cc1ccc(C(C)C)c(OCC(=O)Nn2c(C)nc3ccccc3c2=O)c1	none
Cc1ccccc1NC(=O)Cc1nc(COC(=O)CSc2ccc(F)cc2)cs1	none (no result: Lmaj promast, G6PDH counter, Diaphorase inh, DTT redox prof, Diaph act CS)
CS(=O)(=O)c1ccc(Cl)c(NC(=O)C2CCCN(C(=O)c3ccc(Cl)cc3)C2)c1 (stereo not given)	none (no result: Lmaj promast, G6PDH counter, Diaphorase inh, DTT redox prof, Diaph act CS)
O=C(NCc1cccnc1)c1ccc(-c2ccc(Cl)cc2)o1	none
CC(=O)c1ccc(OCC(O)CN2CCN(Cc3ccccc3)CC2)cc1 (stereo not given)	Lmaj promast 93.7
CN(C)CCC1Sc2ccccc2Oc2ccccc21 (stereo not given)	Lmaj promast 100
Cc1cc(C(=O)OCC(=O)NC2CCS(=O)(=O)C2)c2ccccc2n1 (stereo not given)	none
Cc1ccc2nc(N(CCCN(C)C)C(=O)c3ccc4c(c3)CCCC4)sc2c1	Lmaj promast 99
COc1ccc(-c2noc(CNC(=O)c3ccoc3C)n2)cc1OC	none (no result: Lmaj promast, G6PDH counter, Diaphorase inh, DTT redox prof, Diaph act CS)
Cc1ccc(-n2c(C)nn(CCOc3ccccc3)c2=O)cc1	none
CCOC(=O)c1cnc(Nc2nc3ccccc3o2)nc1CSC(=S)N(CC)CC	Lmaj promast 100
